# Test results from ChEMBL document CHEMBL6134796, “Development and Evaluation of Indole-Based Phospholipase D Inhibitors for Lung Cancer Immunotherapy” (J Med Chem, 2025).
# Calls of active or inactive are those of the source. No cut-off for these calls is given here.
# Experiments:
# [1] = target: T1, Phospholipase D1 (Homo sapiens) (UniProt Q13393); assay: Inhibition of PLD1 (unknown origin) overexpressed in human A549 cells; assay type: cell-based
# T1 sequence (whole entry): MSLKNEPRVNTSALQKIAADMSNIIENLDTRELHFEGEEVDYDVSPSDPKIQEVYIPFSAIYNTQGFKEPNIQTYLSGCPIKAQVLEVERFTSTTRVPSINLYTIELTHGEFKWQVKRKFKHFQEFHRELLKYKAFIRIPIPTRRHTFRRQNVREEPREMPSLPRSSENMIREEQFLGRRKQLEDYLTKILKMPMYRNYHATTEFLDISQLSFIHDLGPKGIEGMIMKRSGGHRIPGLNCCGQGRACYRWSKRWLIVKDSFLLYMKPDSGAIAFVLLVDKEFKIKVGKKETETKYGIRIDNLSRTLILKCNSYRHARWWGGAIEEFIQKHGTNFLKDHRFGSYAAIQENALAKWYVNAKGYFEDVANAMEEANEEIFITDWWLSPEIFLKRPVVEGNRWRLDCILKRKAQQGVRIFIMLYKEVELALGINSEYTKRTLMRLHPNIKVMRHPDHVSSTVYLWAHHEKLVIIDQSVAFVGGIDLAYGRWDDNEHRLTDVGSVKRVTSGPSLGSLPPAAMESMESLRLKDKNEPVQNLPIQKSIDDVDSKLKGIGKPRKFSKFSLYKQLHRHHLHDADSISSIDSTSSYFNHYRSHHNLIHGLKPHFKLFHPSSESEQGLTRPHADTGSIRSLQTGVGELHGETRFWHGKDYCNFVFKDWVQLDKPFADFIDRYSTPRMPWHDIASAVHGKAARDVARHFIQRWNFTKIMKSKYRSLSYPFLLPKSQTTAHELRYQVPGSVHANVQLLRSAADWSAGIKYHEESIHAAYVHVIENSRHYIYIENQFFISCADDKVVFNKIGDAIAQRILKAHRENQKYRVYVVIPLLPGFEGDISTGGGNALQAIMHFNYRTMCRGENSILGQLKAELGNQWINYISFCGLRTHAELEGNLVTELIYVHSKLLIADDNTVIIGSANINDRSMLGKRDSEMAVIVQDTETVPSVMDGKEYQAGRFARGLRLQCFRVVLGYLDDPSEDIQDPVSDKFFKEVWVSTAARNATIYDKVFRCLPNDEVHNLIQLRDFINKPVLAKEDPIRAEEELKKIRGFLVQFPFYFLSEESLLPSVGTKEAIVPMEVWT
# Method in brief: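 A549 cells transfected with wild-type PLD1, PLD1 mutants (L425A, F614A, F789A) or PLD2, then compound-treated. PLD activity measured as [3H]phosphatidylbutanol formed in the presence of 1-butanol after [3H]myristic acid labeling, expressed as % of total lipid cpm. At least three independent experiments.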
# HCT-116 [2] = assay: Cytotoxicity against human HCT-116 cells assessed as inhibition of cell growth incubated for 48 hrs by WST-1 assay; assay type: functional, cell-based; details: HCT-116, 48 h
# A549 [3] = assay: Inhibition of cell migration in human A549 cells measured after 24 hrs by crystal violet staining based light microscopic analysis; assay type: functional
# A549 [4] = assay: Induction of apoptosis in human A549 cells by annexin V and PI staining based flow cytometry analysis; assay type: functional, cell-based
# A549 [5] = assay: Downregulation of CD24 expression in human A549 cells by flow cytometry analysis; assay type: functional, cell-based
# Method in brief: (§1)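 A549 cells treated with compound. Surface "don't eat-me" and "eat-me" markers measured by flow cytometry.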
# A549 [6] = assay: Downregulation of CD47 expression in human A549 cells by flow cytometry analysis; assay type: functional, cell-based; method in brief: as §1
# [7] = Metabolic stability in human plasma assessed as parent compound remaining at 10 uM measured after 30 mins; assay type: ADME, cell-free; details: read-out: Stability
# Method in brief: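 Citrated human plasma spiked to final 10 μM, incubated at 37 °C for 0, 30 and 120 min; quenched with acetonitrile containing internal standard, vortexed, centrifuged at 4 °C; parent remaining quantified by LC-MS/MS in MRM mode on C18 column, formic acid water/acetonitrile gradient.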
# [8] = tested on: Lewis lung carcinoma cell line; assay: Antitumor activity against mouse Lewis lung carcinoma cell line allografted in male C57BL/6 mouse model assessed as reduction in tumor formation at 10 mg/kg, po measured every other day for 3 weeks; assay type: functional, organism-based
# Method in brief: (§2)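 Syngeneic model: 6-week-old male C57BL/6 mice given 3 × 10^5 LLC cells in 50 μL PBS subcutaneously in the flank. At day 7, mice were randomized to vehicle PO daily or 10 mg/kg PO every other day for 3 weeks. Caliper volume was taken every 2 days as ([…])/2, with tumor weight at end. Spleen size and weight were recorded. Ki67 and cleaved caspase-3 were scored by IHC (DAB, hematoxylin).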
# [9] = tested on: Lewis lung carcinoma cell line; assay: Antitumor activity against mouse Lewis lung carcinoma cell line allografted in male C57BL/6 mouse model assessed as recovery of spleen size at 10 mg/kg, po measured every other day for 3 weeks; assay type: functional, organism-based; method in brief: as §2
# [10] = tested on: Lewis lung carcinoma cell line; assay: Antitumor activity against mouse Lewis lung carcinoma cell line allografted in male C57BL/6 mouse model assessed as increase in caspase 3 expression at 10 mg/kg, po measured every other day for 3 weeks by IHC analysis; assay type: functional, organism-based; method in brief: as §2
# Mus musculus = assay: In vivo inhibition of KRAS activation in male C57BL/6 mouse allografted with mouse Lewis lung carcinoma cell line assessed as decrease in Akt phosphorylation at 10 mg/kg, po; assay type: functional, organism-based
# [11] = tested on: Lewis lung carcinoma cell line; assay: Antitumor activity against mouse Lewis lung carcinoma cell line allografted in […] male C57BL/6 mouse model assessed as increase in cell apoptosis at 10 mg/kg, po measured every other day for 3 weeks; assay type: functional, organism-based
# HCT-116 [12] = assay: Residual PLD activity in human HCT-116 cells at 10 uM measured after 1 hr by amplex red phospholipase D assay as % of control
structure (smiles),measurement,setting,value
O=C(CCc1c[nH]c2ccccc12)Nc1cc(C(F)(F)F)cc(C(F)(F)F)c1,inhibition,[1],Active
same,IC50,HCT-116 [2],29 µM
same,inhibition,A549 [3],Active
same,Activity,A549 [4],Active
same,Activity,A549 [5],Active
same,Activity,A549 [6],Active
same,"remaining at 0.5 h, 10 µM",[7],97.4%
same,Activity,[8],Active
same,Activity,[9],Active
same,Activity,[10],Active
same,inhibition,Mus musculus,Active
same,Activity,[11],Active
same,"level, % of control",HCT-116 [12],26.6%
